According to ChEMBL document CHEMBL1146517, “Scleritodermin A, a cytotoxic cyclic peptide from the lithistid sponge Scleritoderma nodosum” (J Nat Prod, 2004):
One block for each molecule: values may come before it. Calls of active or inactive are those of the source. The calls are words filed in the database; no cut-off is given here.

Columns and labels:
HCT-116 [1] = assay: Cytotoxicity against human HCT116 cells after 72 hrs by MTS assay; format: functional, cell-based; details: HCT-116, 72 h
Outline: (§1)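 Cells grown in RPMI 1640 with 5 mM HEPES and 10% FBS; HCT116/VM46 is a multidrug-resistant subline of HCT116. Seeded in microtiter plates, compound added 24 h later as serial dilutions, then 72 h at 37 °C. MTS plus phenazine methosulfate added, absorbance read at 492 nm as viable-cell measure; IC50 reported.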

HCT-116 [2] = assay: Cytotoxicity against VM46-resistant human HCT116 cells overexpressing P-gp after 72 hrs by MTS assay; format: functional, cell-based; details: HCT-116, 72 h; outline: as §1
A2780 [3] = assay: Cytotoxicity against human A2780 cells after 72 hrs by MTS assay; format: functional, cell-based; details: A2780, 72 h; outline: as §1
SK-BR-3 = assay: Cytotoxicity against human SKBR3 cells after 72 hrs by MTS assay; format: functional, cell-based; details: SK-BR-3, 72 h; outline: as §1
HCT-116 [4] = assay: Ratio of IC50 for VM46-resistant human HCT116 cells overexpressing P-gp to IC50 for human HCT116 cells; format: functional
A2780 [5] = assay: Induction of apoptosis in human A2780 cells at 1.3 uM after 24 hrs by TUNEL assay; format: functional
Outline: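 A2780 cells seeded in six-well plates, treated the next day for 24 h, then collected. Apoptosis scored by TUNEL assay read by flow cytometry, with doublet discrimination gates during acquisition and analysis; apoptosis expressed as fold induction.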

A2780 [6] = assay: Cell cycle arrest in human A2780 cells assessed as accumulation at G2/M phase at 1.3 uM after 24 hrs by flow cytometry analysis; format: functional, cell-based
Outline: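 A2780 cells seeded in six-well plates, compound added next day for 24 h. Cells trypsinized, fixed overnight in 80% ethanol at -20 °C, PBS-washed, stained 1 h at RT with propidium iodide (50 µg/mL) and RNase (10 µg/mL). Flow cytometry; G0/G1, S and G2-M fractions calculated from DNA histograms.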

Bos taurus = species: Bos taurus; assay: Inhibition of GTP-induced calf brain tubulin polymerization at 10 uM
Outline: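 Twice-cycled calf brain tubulin in 100 mM MES pH 6.6, 1 mM EGTA, 0.5 mM MgCl2, preincubated with compound. Polymerization started with 500 µM GTP; absorbance at 350 nm read every 36 s in cuvettes held at 37 °C.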

inhibition (Bos taurus): 50%
Compound: CC[C@@H](C)[C@@H]1NC(=O)[C@@H]2CCCN2C(=O)[C@@H](NC(=O)[C@@H]2CCCN2C(=O)[C@@H](COC)NS(=O)(=O)[O-])COC(=O)/C(C)=C\C(C)=C\c2csc(n2)[C@H](Cc2ccc(O)cc2)NC(=O)C1=O.[Na+] [SCLERITODERMIN A]
IC50 (HCT-116 [1]): 1900 nM
IC50 (HCT-116 [2]): 5600 nM
IC50 (A2780 [3]): 940 nM
IC50 (SK-BR-3): 670 nM
Ratio IC50 (HCT-116 [4]): 2.9
fold change (FC) (A2780 [5]): 5.5
Activity (A2780 [6]): Active

Compound: CC[C@]1(O)C[C@@H]2CN(CCc3c([nH]c4ccccc34)[C@@](C(=O)OC)(c3cc4c(cc3OC)N(C)[C@H]3[C@@](O)(C(=O)OC)[C@H](OC(C)=O)[C@]5(CC)C=CCN6CC[C@]43[C@@H]65)C2)C1 [VINBLASTINE]
IC50 (HCT-116 [1]): 3 nM
IC50 (HCT-116 [2]): 135 nM
IC50 (A2780 [3]): 5 nM
IC50 (SK-BR-3): 72 nM
Ratio IC50 (HCT-116 [4]): 45
